The record followed here is ChEMBL document CHEMBL1764988, “Synthesis of 2-(substituted phenyl)-3,5,5-trimethylmorpholine analogues and their effects on monoamine uptake, nicotinic acetylcholine receptor function, and behavioral effects of nicotine” (J Med Chem, 2011).

For test [1], the species on record is Mus musculus. Kind of test: Effect on behavioral activity in ICR mouse assessed as inhibition of nicotine-induced locomotory response. Format: functional. An outline of the steps:
(§1)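 Male ICR mice (20–25 g) were used to test blockade of acute nicotine effects (tail-flick, hot-plate, locomotor activity, body temperature). At least four doses of test compound were given, with at least eight mice per dose group. Results were expressed as AD50 (mg/kg) with confidence limits, or as % effect at the highest dose tested.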

Test [2] concerns the target Nicotinic acetylcholine receptor alpha-1/beta-1 (Homo sapiens, UniProt P02708+P11230). Kind of test: Antagonist activity at human alpha1beta1 nAChR in HEK293 cells assessed as inhibition of carbamylcholine-induced radiolabeled Rb ion efflux. Format: functional, cell-based. An outline of the steps: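 86Rb+ efflux from human nAChR subtypes naturally or heterologously expressed in human cell lines. Cells were stimulated with a subtype-specific EC80–EC90 concentration of the full agonist carbamylcholine, alone or with test ligand (log molar series). Specific efflux was expressed as percent of control. IC50 values are means from three independent experiments; SEM is given as a multiplication/division factor.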

The species named for test [3] is Mus musculus. Put plainly: Antinociceptive activity in ICR mouse assessed as inhibition of nicotine-induced response by hotplate test. It counts as functional. An outline of the steps:
as §1

For test [4], the species on record is Mus musculus. Put plainly: Antinociceptive activity in ICR mouse assessed as inhibition of nicotine-induced response by tail flick test. It counts as functional. An outline of the steps: as §1
Background: In hot-plate and tail-flick tests a longer latency is read as antinociception.

Test [5] deals with Sodium-dependent dopamine transporter (Homo sapiens, UniProt Q01959). Put plainly: Inhibition of human DAT in HEK293 cells assessed as inhibition of [3H]dopamine uptake. It counts as cell-based. An outline of the steps: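 [3H]DA, [3H]NE or [3H]5HT uptake was measured by the corresponding human transporter stably expressed in HEK-293 cells. Values are mean ± standard error of three independent experiments, each run in triplicate.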
Sequence of Sodium-dependent dopamine transporter (Q01959 whole entry): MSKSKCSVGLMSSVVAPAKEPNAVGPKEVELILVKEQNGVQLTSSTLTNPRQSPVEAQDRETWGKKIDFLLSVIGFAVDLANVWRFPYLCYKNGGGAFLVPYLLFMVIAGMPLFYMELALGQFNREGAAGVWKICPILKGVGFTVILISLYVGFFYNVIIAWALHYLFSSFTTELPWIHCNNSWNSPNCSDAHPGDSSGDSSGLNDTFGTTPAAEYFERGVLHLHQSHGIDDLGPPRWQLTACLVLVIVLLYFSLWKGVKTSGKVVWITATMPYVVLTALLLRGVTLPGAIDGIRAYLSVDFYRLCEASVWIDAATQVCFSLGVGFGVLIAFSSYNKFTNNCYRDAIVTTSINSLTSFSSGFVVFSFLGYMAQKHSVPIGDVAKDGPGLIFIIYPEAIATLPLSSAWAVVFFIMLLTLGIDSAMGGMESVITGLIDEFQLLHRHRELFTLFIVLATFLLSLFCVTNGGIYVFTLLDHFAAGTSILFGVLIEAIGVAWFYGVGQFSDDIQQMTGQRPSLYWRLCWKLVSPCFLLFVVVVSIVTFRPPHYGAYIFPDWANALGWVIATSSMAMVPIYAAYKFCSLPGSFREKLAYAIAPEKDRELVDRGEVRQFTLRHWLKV

The species named for test [6] is Mus musculus. Kind of test: Effect on body temperature in ICR mouse assessed as inhibition of nicotine-induced hypothermic response. It counts as functional. An outline of the steps:
as §1

Sequence of Nicotinic acetylcholine receptor alpha-1/beta-1 (P02708 whole entry): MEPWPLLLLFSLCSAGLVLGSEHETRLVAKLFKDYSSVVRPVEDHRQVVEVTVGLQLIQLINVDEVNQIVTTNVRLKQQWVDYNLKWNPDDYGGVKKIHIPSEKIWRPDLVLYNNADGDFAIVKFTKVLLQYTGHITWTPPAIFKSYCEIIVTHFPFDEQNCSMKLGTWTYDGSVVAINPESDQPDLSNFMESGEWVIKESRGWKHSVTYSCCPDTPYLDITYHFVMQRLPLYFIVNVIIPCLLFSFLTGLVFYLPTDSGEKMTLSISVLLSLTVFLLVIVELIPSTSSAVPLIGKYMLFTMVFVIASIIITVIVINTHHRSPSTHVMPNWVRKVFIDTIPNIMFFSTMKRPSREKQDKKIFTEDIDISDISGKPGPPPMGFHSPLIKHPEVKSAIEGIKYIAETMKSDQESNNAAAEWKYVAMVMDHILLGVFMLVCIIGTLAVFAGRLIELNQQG
Sequence of Nicotinic acetylcholine receptor alpha-1/beta-1 (P11230 whole entry): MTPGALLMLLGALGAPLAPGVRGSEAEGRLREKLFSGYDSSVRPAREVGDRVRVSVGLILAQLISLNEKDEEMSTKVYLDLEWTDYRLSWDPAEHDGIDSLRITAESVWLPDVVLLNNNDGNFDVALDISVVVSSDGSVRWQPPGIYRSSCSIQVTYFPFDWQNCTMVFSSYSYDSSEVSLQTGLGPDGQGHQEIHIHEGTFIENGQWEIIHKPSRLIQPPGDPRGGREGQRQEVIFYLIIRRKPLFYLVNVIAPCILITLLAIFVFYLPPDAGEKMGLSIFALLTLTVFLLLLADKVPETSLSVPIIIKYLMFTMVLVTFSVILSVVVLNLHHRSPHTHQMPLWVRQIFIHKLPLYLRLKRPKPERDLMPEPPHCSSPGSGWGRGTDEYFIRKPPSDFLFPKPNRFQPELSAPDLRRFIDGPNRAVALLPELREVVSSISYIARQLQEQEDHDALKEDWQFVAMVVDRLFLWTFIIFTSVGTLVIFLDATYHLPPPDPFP

Usually IC50 stands for the point on the concentration scale where inhibition reaches its midpoint. With `C[C@@H]1NC(C)(C)CO[C@@]1(O)c1cccc(Br)c1`, the AD50 in the test filed under Mus musculus [1] was 2.1 mg/kg; in the test filed under Mus musculus [3], over 20 mg/kg; in the test filed under Mus musculus [4], 0.006 mg/kg; in the test listed under Mus musculus [6], over 20 mg/kg. Besides, the IC50 in test [2] was found to be 7.3 µM; in test [5], 0.044 µM.
For the molecule `C[C@H]1NC(C)(C)CO[C@]1(O)c1cccc(Cl)c1`, the AD50 was over 20 mg/kg in the test filed under Mus musculus [1], 3.9 mg/kg in the test filed under Mus musculus [3], 1.26 mg/kg in the test filed under Mus musculus [4] and over 20 mg/kg in the test listed under Mus musculus [6].
Take `C[C@@H]1N(C)C(C)(C)CO[C@@]1(O)c1cccc(Cl)c1`: the AD50 in the test filed under Mus musculus [1] was 3.8 mg/kg; in the test filed under Mus musculus [3], over 20 mg/kg; in the test listed under Mus musculus [4], 0.13 mg/kg; in the test listed under Mus musculus [6] it was over 20 mg/kg. In addition, the IC50 came to 21 µM in test [2] and 0.23 µM in test [5].
Turning to `CCC[C@@H]1NC(C)(C)CO[C@@]1(O)c1cccc(Cl)c1`, the AD50 in the test filed under Mus musculus [1] was 0.49 mg/kg; in the test filed under Mus musculus [3], over 20 mg/kg; in the test filed under Mus musculus [4] it was 0.017 mg/kg; in the test listed under Mus musculus [6], over 20 mg/kg.
